From article PMC7115619 (European Journal of Medicinal Chemistry, 2015)
Entries after “also recorded” stand apart in the source; their conditions may differ.

Key:
HHV-2 (VR-734-G strain) = assay: Screening against HHV-2 by end-point titration technique; assay type: cell-based, Human Herpesvirus type 2; conditions: Vero cell line; 10 TCID50; 72 h
Outline: (§1)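 Vero cells (2.0 × 10^4 cells/well) were grown to ≥80% monolayer. 10 TCID50 virus was mixed with test compound (6.25–50 μg/mL) in DMEM/2% FBS containing CMC: 1% for HHV-1, 0.5% for HHV-2. Mixture held 15 min at room temperature, then incubated at 37 °C: 48 h (HHV-1) or 72 h (HHV-2). Crystal violet/formaldehyde stain, plaques counted. Titer reduction factor: ≥1 × 10^3 relevant, 1 × 10^2 moderate. Two experiments in quadruplicate.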

DENV-2 = assay: Plaque reduction assay, pre- and post-infection treatment, DENV-2; assay type: cell-based, Dengue virus type 2; conditions: Dengue virus, DENV2, Vero, 192 h, read-out: EC50 pre-infection treatment DENV-2
Outline: (§2)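 Vero monolayers (2.5 × 10^4 cells/well) received 100 PFU/well (DENV-2 New Guinea or HHV-2 VR-734-G). Pre-infection: virus/test compound mixture for 1 h at 37 °C, then PBS (pH 7.0) wash and CMC overlay. Post-infection: virus 1 h, wash, then compound in CMC. CMC was 2% for DENV-2 (8 days) and 0.75% for HHV-2 (72 h). Formaldehyde/crystal violet stain, plaques counted. EC50 by linear regression; mean of three experiments.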

HHV-2 = assay: Plaque reduction assay, pre- and post-infection treatment, HHV-2; assay type: cell-based, Human Herpesvirus type 2; conditions: Vero, 72 h, read-out: EC50 pre-infection treatment HHV-2
Outline: as §2

[1] = tested on: HHV-1 (CDC Atlanta strain); assay: Screening against HHV-1 by end-point titration technique; assay type: cell-based, Human Herpesvirus type 1; conditions: Vero cell line; 10 TCID50; 48 h
Outline: as §1

Vero cells = assay: MTT cytotoxicity on Vero cells; assay type: cell-based, Cercopithecus aethiops; conditions: read-out: IC50 (μM) 72 h, inhibitory concentration of cell proliferation

| Compound | Rf, reduction factor of the viral titer, HHV-2 (HHV-2 (VR-734-G strain)) | EC50 (DENV-2) | EC50 (HHV-2) | Rf, reduction factor of the viral titer, HHV-1 [1] | IC50 (Vero cells) |
| --- | --- | --- | --- | --- | --- |
| Nc1nc2c(ncn2COCCO)c(=O)[nH]1 [ACV, acyclovir] | 10^3 | – | – | – | – |
| CC(C)c1cc2c(cc1O)[C@@]1(C)CCC[C@@](C)(CN3C(=O)c4ccccc4C3=O)[C@@H]1CC2 [Compound 8] | – | > 29 µM | > 29 µM | – | – |
| CC(C)c1cc2c(cc1O)[C@@]1(C)CCC[C@@](C)(C=O)[C@@H]1CC2 [Compound 9, 18-oxoferruginol] | – | > 20.8 µM | > 20.8 µM | did not show activity; also recorded: did not show reduction of viral titer | – |
| dextran sulfate [DEX-S] | – | – | – | – | > 10 µM |
